According to ChEMBL document CHEMBL3272063, “Potential antitumor agents. 13. 4-Methyl-5-amino-1-formylisoquinoline thiosemicarbazone” (J Med Chem, 1976):
Calls of active or inactive are those of the source. The rule behind the calls is not given here.

Experiments:
[1] = Antitumor activity against mouse S180A cells allografted in CD-1 mouse assessed as average survival at maximum effective dose administered qd for 6 days relative to control; format: functional
Rattus norvegicus [2] = organism: Rattus norvegicus; assay: Inhibition of ribonucleoside-diphosphate reductase in rat hepatoma cells relative to 5-hydroxy-2-formylpyridine thiosemicarbazone; format: cell-based
Rattus norvegicus [3] = organism: Rattus norvegicus; assay: Inhibition of ribonucleoside-diphosphate reductase in rat hepatoma cells relative to 4-(m-amino)phenyl-2-formylpyridine thiosemicarbazone; format: cell-based
[4] = Antitumor activity against mouse S180A cells allografted in CD-1 mouse assessed as average survival at maximum effective dose administered qd for 6 days (reference value: 12.6 +/- 0.6 days); format: functional
[5] = Antitumor activity against mouse S180A cells allografted in CD-1 mouse assessed as dose required for maximum increase in mouse survival administered qd for 6 days; format: functional
Mus musculus = assay: Toxicity in CD-1 mouse allografted with mouse S180A cells assessed as change in body weight at maximum effective dose administered qd for 6 days (reference value: 18.2%); format: organism-based; details: 144 h
S180A = assay: Antitumor activity against mouse S180A cells allografted in CD-1 mouse assessed as increase in mouse survival administered qd for 6 days; format: functional, cell-based
Summary of the method: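 Adult female CD-1 mice given Sarcoma 180 ascites cells taken from a donor mouse carrying a 7-day tumor. Drug dosed once daily for six consecutive days, starting 24 h after implantation, across 5-100 mg/kg/day. Read-out is average survival time, with mice alive at 50 days counted as 50-day survivors. %T/C = treated/control × 100. Value reported at the maximum effective daily dose.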

Row | SMILES | T/C [1] [%] | fold change (FC) (Rattus norvegicus [2]) | fold change (FC) (Rattus norvegicus [3]) | Survival [4] [days] | Activity [5] [mg/kg] | Activity (Mus musculus) [%] | Activity (S180A)
1 | Cc1cnc(/C=N/NC(N)=S)c2cccc(N)c12 | 303 | 60 | 2 | 38.2 | 10 | -4.8 | 
2 | NC(=S)N/N=C/c1nccc2ccccc12 | 311 |  |  | 39.2 | 40 | -5.1 | 
3 | N/C(S)=N/N=C/c1ccc(O)cn1 | 241 |  |  | 30.4 | 60 | -3.3 | 
4 | Cc1cnc(/C=N/NC(N)=S)c2cccc([N+](=O)[O-])c12 |  |  |  |  |  |  | inactive
5 | NC(=S)N/N=C/c1nccc2c(N)cccc12 | 296 |  |  | 37.3 | 40 | -8.5 | 
